System: U2OS
Assay: Multiplex assay against U2OS
Type: toxicity, cell-based
Conditions: human
Outline: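 With compound added, live cells were imaged on a CQ1 microscope at 37°C and 5% CO2; staining with Hoechst33342, BioTracker Green Microtubule Cytoskeleton Dye, MitoTracker Red and Annexin V Alexa Fluor 680 had been done at seeding. The CellPathfinder machine-learning gating scheme split cells into Hoechst high-intensity objects or normal cells, normal cells into healthy, pyknosed or fragmented nuclei, and pyknosed cells into mitotic or apoptotic. The tubulin, mitochondrial-mass and membrane-permeability phenotypes are per cents of healthy-nucleus cells.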

[1] = 12 h, 1 µM, compound concentration 1 uM, replicate 1
[2] = 12 h, 1 µM, compound concentration 1 uM, replicate 2
[3] = 12 h, 10 µM, compound concentration 10 uM, replicate 1
[4] = 12 h, 10 µM, compound concentration 10 uM, replicate 2
[5] = 24 h, 1 µM, compound concentration 1 uM, replicate 1
[6] = 24 h, 1 µM, compound concentration 1 uM, replicate 2
[7] = 24 h, 10 µM, compound concentration 10 uM, replicate 1
[8] = 24 h, 10 µM, compound concentration 10 uM, replicate 2
[9] = 48 h, 1 µM, compound concentration 1 uM, replicate 1
[10] = 48 h, 1 µM, compound concentration 1 uM, replicate 2
[11] = 48 h, 10 µM, compound concentration 10 uM, replicate 1
[12] = 48 h, 10 µM, compound concentration 10 uM, replicate 2

COc1ncc(-c2ccc3nccc(-c4ccnnc4)c3c2)cc1NS(=O)(=O)c1ccc(F)cc1F [OMIPALISIB]
Population Apoptotic (%) [1]: 65% | Population Fragmented Nuclei (%) [1]: 13% | Population Healthy Nuclei (%) [1]: 67% | Population Hoechst High Intensity Objects (%) [1]: 4% | Population Membrane Permeable-Phenotype (%) [1]: 6% | Population Mitochondria Different-Phenotype (%) [1]: 3% | Population Mitotic Cells (%) [1]: 34% | Population Normal (%) [1]: 95% | Population Pyknosed Nuclei (%) [1]: 18% | Population Tubulin-Different-Phenotype (%) [1]: 9% | Total Cell Count [1]: 135 | Population Apoptotic (%) [2]: 50% | Population Fragmented Nuclei (%) [2]: 46% | Population Healthy Nuclei (%) [2]: 42% | Population Hoechst High Intensity Objects (%) [2]: 7% | Population Membrane Permeable-Phenotype (%) [2]: 16% | Population Mitochondria Different-Phenotype (%) [2]: 16% | Population Mitotic Cells (%) [2]: 50% | Population Normal (%) [2]: 92% | Population Pyknosed Nuclei (%) [2]: 11% | Population Tubulin-Different-Phenotype (%) [2]: 23% | Total Cell Count [2]: 51 | Population Apoptotic (%) [3]: 58% | Population Fragmented Nuclei (%) [3]: 28% | Population Healthy Nuclei (%) [3]: 37% | Population Hoechst High Intensity Objects (%) [3]: 6% | Population Membrane Permeable-Phenotype (%) [3]: 14% | Population Mitochondria Different-Phenotype (%) [3]: 15% | Population Mitotic Cells (%) [3]: 41% | Population Normal (%) [3]: 93% | Population Pyknosed Nuclei (%) [3]: 33% | Population Tubulin-Different-Phenotype (%) [3]: 15% | Total Cell Count [3]: 150 | Population Apoptotic (%) [4]: 65% | Population Fragmented Nuclei (%) [4]: 33% | Population Healthy Nuclei (%) [4]: 27% | Population Hoechst High Intensity Objects (%) [4]: 7% | Population Membrane Permeable-Phenotype (%) [4]: 11% | Population Mitochondria Different-Phenotype (%) [4]: 16% | Population Mitotic Cells (%) [4]: 34% | Population Normal (%) [4]: 92% | Population Pyknosed Nuclei (%) [4]: 39% | Population Tubulin-Different-Phenotype (%) [4]: 22% | Total Cell Count [4]: 77 | Population Apoptotic (%) [5]: 62% | Population Fragmented Nuclei (%) [5]: 19% | Population Healthy Nuclei (%) [5]: 61% | Population Hoechst High Intensity Objects (%) [5]: 9% | Population Membrane Permeable-Phenotype (%) [5]: 5% | Population Mitochondria Different-Phenotype (%) [5]: 4% | Population Mitotic Cells (%) [5]: 37% | Population Normal (%) [5]: 90% | Population Pyknosed Nuclei (%) [5]: 18% | Population Tubulin-Different-Phenotype (%) [5]: 14% | Total Cell Count [5]: 135 | Population Apoptotic (%) [6]: 33% | Population Fragmented Nuclei (%) [6]: 43% | Population Healthy Nuclei (%) [6]: 40% | Population Hoechst High Intensity Objects (%) [6]: 11% | Population Membrane Permeable-Phenotype (%) [6]: 24% | Population Mitochondria Different-Phenotype (%) [6]: 17% | Population Mitotic Cells (%) [6]: 66% | Population Normal (%) [6]: 88% | Population Pyknosed Nuclei (%) [6]: 16% | Population Tubulin-Different-Phenotype (%) [6]: 37% | Total Cell Count [6]: 50 | Population Apoptotic (%) [7]: 70% | Population Fragmented Nuclei (%) [7]: 36% | Population Healthy Nuclei (%) [7]: 25% | Population Membrane Permeable-Phenotype (%) [7]: 17% | Population Mitochondria Different-Phenotype (%) [7]: 25% | Population Mitotic Cells (%) [7]: 29% | Population Pyknosed Nuclei (%) [7]: 38% | Population Tubulin-Different-Phenotype (%) [7]: 17% | Total Cell Count [7]: 170 | Population Apoptotic (%) [8]: 80% | Population Fragmented Nuclei (%) [8]: 27% | Population Healthy Nuclei (%) [8]: 22% | Population Hoechst High Intensity Objects (%) [8]: 11% | Population Membrane Permeable-Phenotype (%) [8]: 35% | Population Mitochondria Different-Phenotype (%) [8]: 28% | Population Mitotic Cells (%) [8]: 20% | Population Normal (%) [8]: 88% | Population Pyknosed Nuclei (%) [8]: 49% | Population Tubulin-Different-Phenotype (%) [8]: 42% | Total Cell Count [8]: 81 | Population Apoptotic (%) [9]: 59% | Population Fragmented Nuclei (%) [9]: 23% | Population Healthy Nuclei (%) [9]: 50% | Population Hoechst High Intensity Objects (%) [9]: 12% | Population Membrane Permeable-Phenotype (%) [9]: 7% | Population Mitochondria Different-Phenotype (%) [9]: 6% | Population Mitotic Cells (%) [9]: 40% | Population Normal (%) [9]: 87% | Population Pyknosed Nuclei (%) [9]: 26% | Population Tubulin-Different-Phenotype (%) [9]: 16% | Total Cell Count [9]: 142 | Population Apoptotic (%) [10]: 47% | Population Fragmented Nuclei (%) [10]: 43% | Population Healthy Nuclei (%) [10]: 32% | Population Hoechst High Intensity Objects (%) [10]: 15% | Population Membrane Permeable-Phenotype (%) [10]: 39% | Population Mitochondria Different-Phenotype (%) [10]: 43% | Population Mitotic Cells (%) [10]: 52% | Population Normal (%) [10]: 84% | Population Pyknosed Nuclei (%) [10]: 23% | Population Tubulin-Different-Phenotype (%) [10]: 56% | Total Cell Count [10]: 59 | Population Apoptotic (%) [11]: 83% | Population Fragmented Nuclei (%) [11]: 37% | Population Healthy Nuclei (%) [11]: 9% | Population Hoechst High Intensity Objects (%) [11]: 15% | Population Membrane Permeable-Phenotype (%) [11]: 46% | Population Mitochondria Different-Phenotype (%) [11]: 46% | Population Mitotic Cells (%) [11]: 16% | Population Normal (%) [11]: 84% | Population Pyknosed Nuclei (%) [11]: 52% | Population Tubulin-Different-Phenotype (%) [11]: 61% | Total Cell Count [11]: 181 | Population Apoptotic (%) [12]: 82% | Population Fragmented Nuclei (%) [12]: 31% | Population Healthy Nuclei (%) [12]: 19% | Population Hoechst High Intensity Objects (%) [12]: 18% | Population Membrane Permeable-Phenotype (%) [12]: 81% | Population Mitochondria Different-Phenotype (%) [12]: 72% | Population Mitotic Cells (%) [12]: 17% | Population Normal (%) [12]: 81% | Population Pyknosed Nuclei (%) [12]: 49% | Population Tubulin-Different-Phenotype (%) [12]: 72% | Total Cell Count [12]: 84

— ChEMBL document CHEMBL4689842, “EUbOPEN Chemogenomics Library wave 1” (2021)
